In general, IC50 refers to the concentration needed to halve the response being measured. What is called CC50 is the concentration giving 50% cytotoxicity. Broadly, the inhibition in vivo is the percentage by which the read-out fell short of the control. As usually defined, the Cmax is the peak of the concentration-time curve. A word on the Tmax: it is the time from dosing to the highest level. Broadly, the AUC(0-inf) is total exposure, with the tail of the curve extrapolated. Higher therefore signals high exposure. The half-life is how long it takes for the measured level to halve. Low readings indicate fast loss, high ones slow loss. What is called MRT is the average time that molecules of a dose stay in the body.

Data set [1] relates to Leishmania donovani. Nature of the data set: Antileishmanial activity against late log phase promastigote stage of Leishmania donovani MHOM/IN/80/Dd8 harboring luciferase reporter gene incubated for 72 hrs by Steady-Glo luminescence assay. It counts as functional, organism-based. As to conditions: Leishmania donovani, MHOM/IN/80/Dd8, 72 h; read-out: IC50. The gist of the method: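 Luciferase-transfected promastigotes kept at 25 ± 1 °C in medium 199 + 10% heat-inactivated FCS + G418 (20 μg ml–1). Late-log cells (5 × 10^5 per well) grown 72 h with graded compound concentrations from DMSO, DMSO dilution controls. Aliquot mixed 1:1 with Steady-Glo, luminescence (RLU) read; % inhibition vs control. IC50 by Probit regression, three independent experiments.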
In general terms: Reporter assays use an easily measured gene product as a stand-in for the process of interest.

For data set [2], the system named is Leishmania donovani. Nature of the data set: Antileishmanial activity against Leishmania donovani MHOM/IN/80/Dd8 promastigotes harboring luciferase reporter gene infected in mouse J774 cells assessed as inhibition of amastigote growth incubated for 72 hrs by Steady-Glo luminescence assay. The format is functional, organism-based. The conditions noted are these: Leishmania donovani, MHOM/IN/80/Dd8, J774, 72 h; read-out: IC50. Put shortly: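 J774A.1 mouse macrophages (2 × 10^5 per well, RPMI-1640 + 10% FCS, 37 °C CO2) infected after 24 h with stationary-phase luciferase-transgenic promastigotes at 1:10 macrophage:parasite; compounds in complete medium for 72 h at 37 °C. Medium swapped for PBS, Steady-Glo added, luminescence read; % inhibition vs untreated control RLU. IC50 by Probit log dose/response regression, three independent experiments.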

The nature of data set [3]: Cytotoxicity against mouse J774A1 cells assessed as reduction in cell viability incubated for 48 hrs by MTT assay. The format is cell-based, J774.A1. Put shortly: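 J774A.1 macrophages, 0.2 × 10^6 per well, incubated overnight at 37 °C in 5% CO2, then exposed to compounds in DMSO for 48 h, with DMSO dilutions as controls. Viability read by MTT formazan at 600 nm. CC50 = 50% viability reduction versus medium-only cells, from probit regression; three independent experiments.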
In general terms: Tetrazolium assays rely on reduction of a dye to a coloured formazan, in cell work by metabolically active cells.

Data set [4] can be described thus: Selectivity index, ratio of CC50 for mouse J774.A1 cells to IC50 for amastigote form of Leishmania donovani MHOM/IN/80/Dd8. The format is toxicity. As to conditions: read-out: Ratio CC50/IC50. The gist of the method:
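Macrophages infected at a 1:10 ratio with stationary promastigotes, then treated 72 h at 37 °C; luminescence read with Steady-Glo. IC50 values from probit analysis.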

In data set [5] the test system is Leishmania donovani. Nature of the data set: Antileishmanial activity against Leishmania donovani amastigotes infected in golden hamster assessed as reduction in parasite burden in spleen at 50 mg/kg, ip initiated after 2 days of pre-treatment biopsy administered for 5 days and measured on day 7 by giemsa staining based assay relative to control. As to conditions: 168 h, time 7 day. It counts as functional. Put shortly: (§1)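 Male inbred golden hamsters, 40–45 g, infected with L. donovani. Animals with +1 infection on pre-treatment spleen biopsy randomized, five per group. Intraperitoneal dosing in a vehicle of 10% Tween-80/ethanol (70:30) in ddH2O, 10% final, began 2 days after biopsy and ran 5 consecutive days; vehicle-only controls. Giemsa-stained spleen biopsies taken on day 7 or 28; percentage inhibition computed from initial, treated and untreated-control amastigote counts.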

In data set [6] the test system is Leishmania donovani. Nature of the data set: Antileishmanial activity against Leishmania donovani amastigotes infected in golden hamster assessed as reduction in parasite burden in spleen at 100 mg/kg, po initiated after 2 days of pre-treatment biopsy administered for 5 days and measured on day 7 by giemsa staining based assay relative to control. It counts as functional. As to conditions: 168 h, time 7 day. The gist of the method: (§2)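 Male inbred golden hamsters, 40–45 g, infected with L. donovani. Animals with +1 infection on pre-treatment spleen biopsy (5–15 amastigotes/100 spleen cell nuclei) randomized, five per group. Oral dosing in 5% carboxymethyl cellulose vehicle began 2 days after biopsy and ran 5 consecutive days; vehicle-only infected controls. Giemsa-stained spleen biopsies taken on day 7 or 28 after the last dose; PI = 100 – [ANAT × 100/(INAT × TIUC)].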

Data set [7] concerns Leishmania donovani. Nature of the data set: Antileishmanial activity against Leishmania donovani amastigotes infected in golden hamster assessed as reduction in parasite burden in spleen at 50 mg/kg, ip initiated after 2 days of pre-treatment biopsy administered for 5 days and measured on day 28 by giemsa staining based assay relative to control. As to conditions: 672 h, time 28 day. It counts as functional. The gist of the method: as §1

The subject of data set [8] is Leishmania donovani. Nature of the data set: Antileishmanial activity against Leishmania donovani amastigotes infected in golden hamster assessed as reduction in parasite burden in spleen at 100 mg/kg, po initiated after 2 days of pre-treatment biopsy administered for 5 days and measured on day 28 by giemsa staining based assay relative to control. It counts as functional. As to conditions: 672 h, time 28 day. The gist of the method:
as §2

The nature of data set [9]: Cmax in golden hamster at 100 mg/kg, po measured upto 24 hrs by LC/MS-MS analysis. It counts as ADME, organism-based, Mesocricetus auratus. Further details: route oral, dose 100 mg/kg, time <=24. As to conditions: in vivo. The gist of the method:
(§3)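 Male Syrian hamsters, three per group; single oral dose of 100 mg kg–1 as a suspension in 0.5% sodium carboxymethylcellulose. Plasma concentrations followed over 24 h by LC–MS/MS with electrospray ionization. Parameters derived by non-compartmental analysis; mean ± SD of n = 3.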

The nature of data set [10]: Tmax in golden hamster at 100 mg/kg, po measured upto 24 hrs by LC/MS-MS analysis. It counts as ADME, organism-based, Mesocricetus auratus. As to conditions: in vivo. The gist of the method:
as §3

The nature of data set [11]: AUC (0 to infinity) in golden hamster at 100 mg/kg, po measured upto 24 hrs by LC/MS-MS analysis. The format is ADME, organism-based, Mesocricetus auratus. The conditions noted are these: in vivo. Further details: route oral, dose 100 mg/kg, time <=24. Put shortly: as §3
A short description of data set [12]: Half life in golden hamster at 100 mg/kg, po measured upto 24 hrs by LC/MS-MS analysis. As to conditions: in vivo. The format is ADME, organism-based, Mesocricetus auratus. The gist of the method: as §3
The nature of data set [13]: MRT in golden hamster at 100 mg/kg, po measured upto 24 hrs by LC/MS-MS analysis. The format is ADME, organism-based, Mesocricetus auratus. As to conditions: in vivo. The gist of the method:
as §3

Data set [14] is described as follows: Drug metabolism in golden hamster at 100 mg/kg, po measured upto 24 hrs by LC/MS-MS analysis. It counts as ADME, organism-based, Mesocricetus auratus. As to conditions: in vivo.

For `COC(=O)c1c(NCc2ccc(C(C)(C)C)cc2)noc1-c1cc2c(cc1[N+](=O)[O-])OCO2`, the IC50 in the data set on Leishmania donovani [1] was found to be 2.14 µM; in the data set with Leishmania donovani [2] it was 0.54 µM. Further, the CC50 at 48 h in [3] is 7.49 µM. For the same compound, the selectivity ratio in [4] amounted to 14. Moreover, the inhibition in vivo at 50 mg/kg in the data set with Leishmania donovani [5] came to 71.1%; in the data set on Leishmania donovani [7], 28.6%. The figures for the inhibition in vivo at 100 mg/kg with Leishmania donovani [6] and in the data set on Leishmania donovani [8] were 69.5% and 12.7%, respectively. In data set [9], this compound gave a peak concentration (Cmax) of 15.4 ng/mL. The time to peak (Tmax) in [10] amounted to 3 h. The compound also showed a total exposure AUC(0-inf) in [11] of 149 ng·h/mL. The compound also had a half-life in data set [12] of 3.78 h. This compound also displayed an MRT in data set [13] of 9.53 h. For the same compound, the Drug metabolism entry in data set [14] is “Metabolite_Detected”.

These data come from ChEMBL document CHEMBL4699419, “Antileishmanial assessment of isoxazole derivatives against L. donovani” (RSC Med Chem, 2020).
